Rpn11 inh = Rpn11 (human) deubiquitinase inhibition. 360,000 compounds, 0.59% hits. human 26S proteasome, Ub4-pepOG fluorescence polarization; 20S core pre-blocked with epoxomicin. O00487. inhibition, % at 20 µM;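 active means inhibition at 20 µM, scaled to each plate's controls, above about 33%, limit read from the data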
CSN inh = blocks human CSN-mediated cullin deneddylation | Q92905 | Purified CSN, SCF-Nedd8-OG deneddylation, fluorescence polarization | inhibition, % at 12.5 µM | 360,000 compounds, 0.38% hits | AID 651999;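 active means pattern-corrected inhibition above about 35%, with an unprinted fluorescence ratio check between 0.5 and 1.5, limit read from the data, passing the limit was not always enough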
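Test system: purified human Csn5 enzyme expressed in HEK293T cells. Amount: 0.24 nM enzyme. Reagent: SCFSkp2-Nedd8OG substrate at 10 nM final. Schedule: 90 min incubation of compound, enzyme and substrate at room temperature. Detection: fluorescence polarization. Read-out: % inhibition of substrate cleavage by Csn5.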
TPT1 inhibitor = blocks Candida albicans tRNA 2'-phosphotransferase | recombinant caTPT1, FP RNA substrate dephosphorylation | inhibition, % at 5 µM | 300,000 compounds, 0.81% hits;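 active means inhibition above the mean of all tested compounds plus 3 SD, set per screening campaign, cut at about 24% in these data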
HNF4A DNA FP = change in binding of human HNF4 alpha to DNA; P41235; HNF4a-FITC DNA binding, fluorescence polarization, 1 h; activity change, % at 10 µM; 360,000 compounds, 0.3% hits; AID 1224865; in the data active means activity change above about 30%, passing the limit was not always enough
Target sequence (P41235 whole entry, looked up): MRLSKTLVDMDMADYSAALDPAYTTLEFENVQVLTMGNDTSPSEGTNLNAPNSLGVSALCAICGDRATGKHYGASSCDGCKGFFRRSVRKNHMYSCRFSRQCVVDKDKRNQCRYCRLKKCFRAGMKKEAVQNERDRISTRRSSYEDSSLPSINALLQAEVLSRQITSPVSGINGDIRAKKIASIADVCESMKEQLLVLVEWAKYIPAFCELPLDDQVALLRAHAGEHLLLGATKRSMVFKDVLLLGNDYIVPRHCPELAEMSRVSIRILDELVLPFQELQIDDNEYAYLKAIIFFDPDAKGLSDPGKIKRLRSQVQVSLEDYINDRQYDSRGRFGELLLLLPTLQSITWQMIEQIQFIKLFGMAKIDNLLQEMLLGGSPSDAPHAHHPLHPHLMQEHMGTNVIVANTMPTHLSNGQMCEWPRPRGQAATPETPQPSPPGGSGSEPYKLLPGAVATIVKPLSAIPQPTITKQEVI
Large screens that a line does not name were inactive; ! = repeats disagree. Rows were chosen to be rich in hits. Some 1.5% of all compounds tested hit in one or more screens of this group.

CCOC(=O)C1(C)CCN1C(=O)CSc1ccccc1 (centres undefined)	none (no result: TPT1 inhibitor)
Cc1ccc(NC(=O)CN2C(=O)N/C(=C\c3cccnc3)C2=O)cc1	none
CSc1ccc(Cl)c(C(=O)Nc2cc(S(=O)(=O)N3CCOCC3)ccc2N2CCOCC2)c1	none (no result: TPT1 inhibitor)
Cc1c(NC(=O)C2CCCN2S(=O)(=O)c2ccccc2)c(=O)n(-c2ccccc2)n1C (centres undefined)	CSN inh 56.6
CCOc1ccccc1C(=O)Nc1ccc(S(=O)(=O)Nc2nccc(C)n2)cc1	none
CC1(C)Cc2ccccc2C2CC(O)C(=O)N21 (centres undefined)	HNF4A DNA FP 35
O=C(COC(=O)C1CC2C=CC1C2)NCc1ccco1 (centres undefined)	CSN inh 35
CCN(CC)CCOC(=O)c1ccc(NC(=O)CCCN2C(=O)S/C(=C/c3ccc(OC)cc3)C2=S)cc1	Rpn11 inh 68.1
C=CCc1cc(/C=C2/NC(=O)NC2=O)cc(OCC)c1O	none
CC(C)c1ccc(-n2cccc2/C=C2/C(=N)N3C=CSC3=NC2=O)cc1	HNF4A DNA FP 51 (not shown: Rpn11 inh)
CN(C)c1ccc(C#Cc2ccc3cc(CCO)oc(=O)c3c2)cc1	Rpn11 inh 64.0 (no result: TPT1 inhibitor)
NC(=O)c1ccc(NC(=O)COC(=O)/C=C/c2ccc(Br)o2)cc1	CSN inh 48.2 (no result: TPT1 inhibitor)
Cc1ccc(C(=O)NCC(c2ccc(F)cc2)N2CCOCC2)cc1 (centres undefined)	HNF4A DNA FP 77
O=C1OC(c2ccc(F)cc2)=C/C1=C\c1ccc([N+](=O)[O-])o1	TPT1 inhibitor 44.5 (no result: Rpn11 inh, CSN inh, HNF4A DNA FP)
Cc1ccc(-c2csc(NC(=O)CCNC(=O)c3ccco3)n2)cc1	HNF4A DNA FP 40
N#Cc1cn(Cc2ccco2)c(=O)[nH]c1=O	none (no result: TPT1 inhibitor)
N[C@@H](Cc1cc(I)c(Oc2ccc(O)c(I)c2)c(I)c1)C(=O)O	Rpn11 inh 58.7!
O=[N+]([O-])c1ccc(C=CC=Cc2ccccc2)cc1	CSN inh 36.5 (not shown: Rpn11 inh, TPT1 inhibitor)
COc1ccc(/C=C2\SC(=S)N(CCC(=O)Nc3ccc(O)cc3)C2=O)cc1	none
O=C(N/N=C\c1cccnc1)c1cc(-c2ccc(Cl)s2)[nH]n1	CSN inh 38.6
O=C(O)c1ccsc1Cc1cccs1	none (no result: TPT1 inhibitor)
CCN(CC)C(=O)c1[nH]cnc1C(=O)Nc1ccccc1F	none (no result: TPT1 inhibitor)
CCOC(=O)Nc1cc2c(cc1[N+](=O)[O-])-c1ccccc1C2=O	HNF4A DNA FP 38 (no result: TPT1 inhibitor)
Cc1ccc(NC(=O)CN2C(=O)S/C(=C/c3ccc(-c4cccc(C(=O)O)c4)o3)C2=O)cc1	none (not shown: Rpn11 inh, TPT1 inhibitor)
O=C1NC(=Nc2ccccc2)S/C1=C\c1ccccc1	none
COC(=O)c1ccccc1NC(=O)CN1CCCCC1	none
CC(=O)Nc1cccc(C(=O)NC2CCCc3c2cnn3-c2cc(C)cc(C)c2)c1 (centres undefined)	none
CC(C)Cn1c(=O)c2c(nc3n2CC(C)CN3Cc2ccccc2)n(C)c1=O (centres undefined)	none
O=C(OCCN1C(=O)c2ccccc2C1=O)c1cc(S(=O)(=O)N2CCOCC2)ccc1Cl	none
C[C@H]1CN([C@@H](C)CO)C(=O)CCCn2cc(nn2)CO[C@@H]1CN(C)C(=O)Oc1ccccc1	CSN inh 100.3 (no result: TPT1 inhibitor)
CCc1ccc(C2=NN(S(C)(=O)=O)C(c3cccs3)C2)cc1 (centres undefined)	HNF4A DNA FP 92
COc1cccc(NC(=O)CN(C)C(=O)CC2CC3CCC2C3)c1 (centres undefined)	none
Nc1nc(SCC(=O)NCC2CCCO2)[nH]c(=O)c1NC(=O)c1ccc(F)c(F)c1 (centres undefined)	none
COC(=O)[C@@]12C[C@@H](CC(=O)N3CCC(c4ccccc4)CC3)C(=O)N(Cc3ccco3)C1=CCC(C)(C)C2	CSN inh 121 (no result: Rpn11 inh, TPT1 inhibitor)
Oc1ccc(Cl)cc1-c1cc(-c2ccco2)[nH]n1	CSN inh 45
Nc1nc(SCC(=O)NCC2CCCO2)[nH]c(=O)c1NC(=O)c1ccco1 (centres undefined)	CSN inh 46.3
COc1ccccc1N1C(=O)C2C(C(=O)c3ccccc3)=NN(c3ccccc3)C2C1=O (centres undefined)	none
CCOC(=O)Cn1nc(-c2ccccc2)nc1-c1ccccc1	none
CN(C)/C=C/C(=O)c1ccc(Br)cc1	none
O=C1/C(=C/c2ccc(N3CCOCC3)o2)SC(=Nc2ccccc2)N1CCc1c[nH]c2ccccc12	TPT1 inhibitor 148 (not shown: Rpn11 inh)
Cn1cc(/C=N/NC(=O)c2cc3cc(Br)ccc3o2)c2ccccc21	none
C=CCSc1nc2[nH]ncc2c(=O)[nH]1	none
CCOc1cc(-c2cc(-c3ccccc3)nc(N)c2C#N)ccc1O	HNF4A DNA FP 28.4
C=C(C)c1cccc(C(C)(C)NC(=O)N2CCC(C)CC2)c1	none
Cn1c(=O)n(C)c2cc(/C=N/NC(=O)c3ccncc3)ccc21	none (no result: Rpn11 inh, CSN inh, HNF4A DNA FP)
O=C(CSc1nnc(-c2ccco2)o1)N1CCCCC1	none
CCOc1ccc(C(=O)Nc2ccc(N3CCN(C(=O)c4ccco4)CC3)cc2)cc1Br	CSN inh 44.4 (no result: TPT1 inhibitor)
O=C1NC[C@H](CC2CCCCC2)N(CCc2cccc(F)c2)C1=O	CSN inh 38
Cc1cc(CNC[C@H]2O[C@@H](n3cnc4c(N)ncnc43)[C@H](O)[C@@H]2O)no1	none (no result: TPT1 inhibitor)
Cc1ccccc1Cn1cccc1/C=C1/C(=N)N2C=CSC2=NC1=O	CSN inh 41 (not shown: Rpn11 inh)
CC1(C(=O)NCC2CCCCC2)CCN1C(=O)Cc1ccc(-c2ccccc2)cc1 (centres undefined)	none (no result: TPT1 inhibitor)
CCOC(=O)c1c(NC(=O)COC(=O)Cn2c(C)nc3ccccc32)sc2c1CCCC2	CSN inh 43
O=C(O)CCc1ccc(-c2ccc(Br)cc2)n1-c1ccc(O)cc1	CSN inh 38.9 (no result: TPT1 inhibitor)
COc1ccccc1Cc1c(-c2ccccc2)nc2c(C)cc(Br)cn12	CSN inh 96.7 (no result: TPT1 inhibitor)
COCCn1c(=NC(=O)c2cc3ccccc3oc2=O)sc2cc(S(N)(=O)=O)ccc21	none
COc1ccc(-c2nc3ccc(N4CCCC4)cc3c(=O)[nH]2)cc1OC	CSN inh 113
CC(=O)c1ccccc1C(=O)N1CCCC(CNC(=O)c2ccc(F)cc2)C1 (centres undefined)	none (no result: TPT1 inhibitor)
O=C(NCCCCCCCN1CCCCCCC1)C(C1CCCCC1)C1CCCCC1	CSN inh 55 (no result: TPT1 inhibitor)
COc1ccc(C2=C/C(=C\c3ccccc3OC(C)=O)C(=O)O2)cc1	none
CCOc1cccc(/C=C(/C#N)c2nc3ccccc3[nH]2)c1OCC(=O)O	none
CCN(CC)c1ccc(/C=C/c2nc3ccccc3s2)cc1	TPT1 inhibitor 177.9 (no result: Rpn11 inh, CSN inh, HNF4A DNA FP)
CC1Nc2ncnc(N3CCc4ccccc4C3)c2N(Cc2ccc(Br)cc2)C1=O (centres undefined)	none
